# Screening data deposited in PubChem BioAssay by Sanford-Burnham Center for Chemical Genomics.
# Scp-1 inhibitor: blocks human Scp-1 phosphatase activity | AID 493091 | inhibition, % at 20 µM | Q9GZU7 | Recombinant Scp1, phosphopeptide, malachite green phosphate absorbance | 0.88% of 340,000 active;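 active = inhibition above about 50% at 20 µM, limit read from the data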;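 note: plate controls were DMSO wells with enzyme for no effect and wells lacking enzyme for full effect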
# Target sequence (Q9GZU7 76-261 limits assumed): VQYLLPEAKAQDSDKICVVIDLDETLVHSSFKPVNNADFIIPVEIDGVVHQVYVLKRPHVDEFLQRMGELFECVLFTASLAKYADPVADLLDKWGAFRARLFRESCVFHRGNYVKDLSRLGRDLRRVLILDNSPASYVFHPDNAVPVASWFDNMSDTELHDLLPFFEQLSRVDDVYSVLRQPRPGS
#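 assay system = SCP-1 phosphatase catalytic domain, residues 76-261 | buffer or medium = 50 mM Tris acetate pH 5.5, 0.005% Tween-20, 10 mM MgCl2 | incubation = enzyme reaction 45 min at room temperature, colour 5 min, stabilisation 30 min | signal = Phosphate-binding colour reagent, absorbance read at 630 nm | measure = % inhibition at 20 µM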
# Rpn11 inh: blocks the human proteasome subunit Rpn11 | O00487 | human 26S proteasome, Ub4-pepOG fluorescence polarization; 20S core pre-blocked with epoxomicin | inhibition, % at 20 µM | 0.59% of 360,000 active | AID 588493;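 active = inhibition at 20 µM, scaled to each plate's controls, above about 33%, limit read from the data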
# DNMT1 inh: blocks human DNA methyltransferase DNMT1; inhibition (reported as % activation of signal), % at 10 µM; P26358; DNMT1 molecular beacon, Hinp1I cleavage, fluorescence; AID 588458; 0.83% of 360,000 active; in the data active = inhibition above about 50%
# LMPTP inh: blocks human LMPTP phosphatase; P24666; recombinant LMPTP-A, OMFP fluorogenic substrate, fluorescence intensity; inhibition, % at 20 µM; 0.22% of 360,000 active; AID 651560;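 active = compounds that cut the enzyme signal by at least half of the control window in the single-dose screen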;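 note: plate controls were DMSO wells with enzyme plus substrate for no effect and substrate without enzyme for full effect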
# Target sequence (P24666 whole entry, looked up): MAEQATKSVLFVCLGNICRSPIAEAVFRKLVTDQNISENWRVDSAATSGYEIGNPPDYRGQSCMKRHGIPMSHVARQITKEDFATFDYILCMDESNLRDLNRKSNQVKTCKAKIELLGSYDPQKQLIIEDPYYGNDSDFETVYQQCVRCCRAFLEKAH
#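 Assay system: LMPTP-A phosphatase enzyme | Input: 0.625 nM enzyme | Also added: Fluorogenic phosphatase substrate OMFP at 400 µM final | Compound dosing: One test concentration per compound, 20 µM, with 3% DMSO overall | Schedule: 50 min enzyme reaction at room temperature, protected from light | Signal: Fluorescence intensity | Benchmarks: no-enzyme and uninhibited controls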
# SUMO1 PPI mod: alters human SUMO1 binding to SIM partners | P63165 | SUMO1 binding to a labelled peptide, TR-FRET, 1 h | inhibition, % at 20 µM | 0.33% of 360,000 active | AID 602429; in the data active = inhibition above about 37%
# Target sequence (P63165 whole entry, looked up): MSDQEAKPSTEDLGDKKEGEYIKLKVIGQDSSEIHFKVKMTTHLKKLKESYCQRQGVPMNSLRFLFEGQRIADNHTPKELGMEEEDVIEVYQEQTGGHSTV
# STEP inh: blocks human striatal-enriched tyrosine phosphatase | P54829 | inhibition, % at 20 µM | 0.25% of 360,000 active | recombinant STEP, OMFP fluorogenic substrate, fluorescence | AID 588621;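 active = inhibition at 20 µM, scaled per plate between control wells, above about 37%, limit read from the data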;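 note: 0% = DMSO with enzyme and substrate and 100% = substrate only without enzyme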
#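 System: STEP (striatal-enriched tyrosine phosphatase) enzyme, cell-free; medium: Bis-Tris pH 6.0 buffer with DTT, detergent; dosing: 20 µM, 1% DMSO; times: reaction 20 min, ambient temperature; detection: fluorescence, 480/540 nm; read-out basis: normalized % inhibition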
# Scp-1 conf: confirmation of human Scp-1 phosphatase inhibitors. 61% of 2,500 active. shares compounds with Scp-1 inhibitor. inhibition, % at 20 µM. AID 540281. recombinant SCP-1 catalytic domain, phosphate release, malachite green absorbance;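 note: plate controls were DMSO with enzyme for no effect and buffer wells lacking enzyme for full effect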
# MG interference: counter-screen for Scp-1 inhibitors: colorimetric interference. shares compounds with Scp-1 inhibitor. Colorimetric interference counterscreen, malachite green absorbance 630 nm. apparent inhibition (interference), % at 20 µM. 2,500 tested, under 10 active;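 note: compounds added after enzyme reaction finished so only phosphate colour detection is probed; plate controls were DMSO wells with completed Scp-1 reaction for no effect and substrate wells lacking enzyme for full effect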
# Scp1 DSF: validation of human Scp-1 inhibitors by thermal shift binding. shares compounds with Scp-1 inhibitor. Recombinant SCP1, Sypro Orange thermal shift Tm. thermal shift relative to vanadate control, % at 40 µM. 25% of 1,500 active;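 active = substances whose mean melting-temperature shift, as a percentage of the reference inhibitor's shift, reaches about 5.3%, limit read from the data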;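 note: 0% = Tm of DMSO wells and 100% = Tm with sodium orthovanadate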
# DNMT1 interf DR: beacon fluorescence artifact, dose response counter-screen; IC50, µM; shares compounds with DNMT1 inh; molecular beacon fluorescence, spectral interference counter-screen; 200 tested, under 10 active; call rule not given here
# DNMT1 inh conf: DNMT1 inhibition confirmation, single concentration. DNMT1 molecular beacon HinP1I cleavage, fluorescence. shares compounds with DNMT1 inh. 8% of 2,300 active. inhibition, % at 10 µM;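 active = average inhibition of at least 30% in the single-concentration confirmation test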
# DNMT1 interf: beacon fluorescence artifact counter-screen. 1% of 2,300 active. shares compounds with DNMT1 inh. DNMT1 molecular beacon spectral interference counterscreen, fluorescence 485/520. activation (fluorescence interference), % at 10 µM;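 active = activation of at least 30% at 10 µM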;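 note: DNMT1 catalytic domain with a HinP1I cleavage step and a FAM/dabcyl DNA beacon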
# Numbers without * were called inactive; . = no result given. The list is not random: actives were taken first. Their share in the collection is about 2.3%.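 Rule for the calls, unless noted: active = inhibition of at least 30% at 20 µM; inactive = the rest.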
SMILES,Scp-1 inhibitor,Rpn11 inh,DNMT1 inh,LMPTP inh,SUMO1 PPI mod,STEP inh,Scp-1 conf,MG interference,Scp1 DSF,DNMT1 inh conf,DNMT1 interf,others
O=C(Nc1ccc2c(c1)C(=O)c1ccccc1-2)c1ccccc1,-12,2,46,19,16,0,.,.,.,.,.,
O=C(Nc1ccc2c(c1)OCO2)c1cc2ncc(Br)cn2n1,57*,-24,59*,36,9,12,66*,-5,1,0,-2,
O=C(O)C(Cc1cccs1)c1cccs1 (centres undefined),-2,-5,2,-1,-1,2,.,.,.,.,.,
Cc1nc(SCC(=O)O)c(C#N)c2c1CCCC2,96*,-8,58*,2,26,16,70*,-13,4,2,3,
C=C(C)C(=O)Nc1cccc(C2=NOC3(C2)C[C@@H](C(N)=O)N(C(=O)/C=C/CC)C3)c1 (some centres undefined),69*,-6,109*,0,64*,7,57*,-13,-29,42*,1,DNMT1 interf DR=>99
COC(=O)c1ccc(-n2c(C)cc(-c3csc(NC(=O)c4ccc(S(=O)(=O)N(C)C)cc4)n3)c2C)cc1,-24,17,-29,0,7,-1,.,.,.,.,.,
Cn1c(=O)c2c(nc(SCc3cccnc3)n2Cc2ccccc2)n(C)c1=O,-3,-8,3,1,2,2,.,.,.,.,.,
CC(C)(C)OC(=O)C(C)(C)O/N=C(\C(=O)O)c1csc(N)n1,-3,-2,2,-1,2,4,.,.,.,.,.,
O=C(O)c1cc(-c2ccco2)nc2ccccc12,59*,-78,61*,-1,8,-1,43*,-18,-3,1,-2,
Cc1ccc(C(=O)NCc2occc2C(=O)O)o1,53*,-10,53*,-3,3,5,53*,-6,0,3,1,
CC(C)C[C@H]1CN([C@@H](CC(C)C)CN2CCCC2CN2C(=S)NC[C@@H]2Cc2ccc(O)cc2)C(=S)N1CC1CCCCCC1 (some centres undefined),24,-1,-1,2,1,2,.,.,.,.,.,
CCCCCCCCCCC[N+](C)(C)CC/C=C1/c2ccccc2Sc2ccc(Cl)cc21,5,33,29,4,25,6,.,.,.,.,.,
Cc1ccc(C(=O)OCC(=O)c2ccc(S(=O)(=O)N3CCCCC3)cc2)o1,3,9,2,1,2,-1,.,.,.,.,.,
CN(CC(=O)NCc1ccco1)CC(=O)Nc1cc(S(C)(=O)=O)ccc1Cl,-3,-8,33,0,-1,-1,.,.,.,.,.,
O=C(CSc1ccsc1[N+](=O)[O-])Nc1cc(F)ccc1F,72*,-11,70*,21,0,5,66*,-16,8.1*,19,0,
CCN(CC)C(=O)CSc1ncnc2sccc12,-10,-1,2,-1,4,-1,.,.,.,.,.,
COc1ccc(C(=O)Oc2ccc(/C=N/NC(=O)Cc3ccc([N+](=O)[O-])cc3)cc2)cc1,91*,3,53*,13,0,10,-11,-14,.,3,2,
